# Test results: ChEMBL document CHEMBL1125014, “Synthesis and structure-activity relationships of new 9-N-alkyl derivatives of 9(S)-erythromycylamine” (1990)
# How the values were obtained:
# Mus musculus [1] = assay: ED50 value was measured by sc administration against streptococcus pyogenes infection in mice (in vivo, in experiment 2); assay type: functional
# Outline: (§1)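 Infected mice were dosed orally or subcutaneously at 1 and 5 h postinfection, 0.25 mL of antibiotic solution in 10% aqueous ethanol per dose. Tartaric acid was added where needed for solubility. Several dose concentrations were tested to give the ED50.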
# Mus musculus [2] = assay: (§2) ED50 value was measured by sc administration against streptococcus pyogenes infection in mice (in vivo, in experiment 3); assay type: functional; outline: as §1
# Mus musculus [3] = assay: ED50 value was measured by po administration against streptococcus pyogenes infection in mice (in vivo, in experiment 2); assay type: functional; outline: as §1
# Mus musculus [4] = assay: Plasma concentration in mice was determined by oral administration, 20 mg/kg at 20 min; assay type: functional, organism-based; set-up: dose 20 mg/kg
# Outline: (§3)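 Mice given 20 mg/kg orally or subcutaneously; peripheral plasma sampled at 5, 20 and 40 min and at 1, 2 and 4 h after dosing. Microbiological assay used Micrococcus luteus seeded in Antibiotic Medium 1, with zone sizes converted by the compound's own standard curve. Each value is the average of five mice per time point.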
# Mus musculus [5] = assay: Plasma concentration in mice was determined by oral administration, 20 mg/kg at 5 min; assay type: functional, organism-based; set-up: dose 20 mg/kg; outline: as §3
# Rattus norvegicus [6] = organism: Rattus norvegicus; assay: Fluid concentration in kidney tissue was determined in rats at 4 h; assay type: functional
# Outline: (§4)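 Rats were gavaged at 20 mg/kg and tissues sampled 0.5–6 h after dosing. Drug was assayed microbiologically with Micrococcus luteus seeded in Antibiotic Media 1. Zone sizes were read against each compound's own standard curve. Values are the mean of three rats per time point, in μg/g.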
# Rattus norvegicus [7] = organism: Rattus norvegicus; assay: Fluid concentration in kidney tissue was determined in rats at 6 h; assay type: functional; outline: as §4
# Rattus norvegicus [8] = organism: Rattus norvegicus; assay: Fluid concentration in liver tissue was determined in rats at 2 h; assay type: functional
# Outline: (§5)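 Rats dosed by gavage at 20 mg/kg; lung, liver, kidney, urine and serum sampled at 0.5, 1, 2, 4 and 6 h after dosing. Antibiotic measured by microbiological assay with Micrococcus luteus seeded in Antibiotic Medium 1. Zone sizes were read against the standard curve for the same compound. Each value is the average of three rats per time point.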
# Rattus norvegicus [9] = organism: Rattus norvegicus; assay: Fluid concentration in liver tissue was determined in rats at 4 h; assay type: functional; outline: as §5
# Rattus norvegicus [10] = organism: Rattus norvegicus; assay: Fluid concentration in liver tissue was determined in rats at 6 h; assay type: functional; outline: as §5
# Rattus norvegicus [11] = organism: Rattus norvegicus; assay: Fluid concentration in serum tissue was determined in rats at 0.5 h; assay type: functional; outline: as §5
# Rattus norvegicus [12] = organism: Rattus norvegicus; assay: Fluid concentration in serum tissue was determined in rats at 2 h; assay type: functional; outline: as §5
# Rattus norvegicus [13] = organism: Rattus norvegicus; assay: Fluid concentration in serum tissue was determined in rats at 4 h; assay type: functional; outline: as §5
# Rattus norvegicus [14] = organism: Rattus norvegicus; assay: Fluid concentration in serum tissue was determined in rats at 6 h; assay type: functional; outline: as §5
# Rattus norvegicus [15] = organism: Rattus norvegicus; assay: Fluid concentration in urine tissue was determined in rats at 0.5 h; assay type: functional; outline: as §5
# Rattus norvegicus [16] = organism: Rattus norvegicus; assay: Fluid concentration in urine tissue was determined in rats at 1 h; assay type: functional; outline: as §5
# Rattus norvegicus [17] = organism: Rattus norvegicus; assay: Fluid concentration in urine tissue was determined in rats at 2 h; assay type: functional; outline: as §5
# Rattus norvegicus [18] = organism: Rattus norvegicus; assay: Fluid concentration in urine tissue was determined in rats at 4 h; assay type: functional; outline: as §5
# Rattus norvegicus [19] = assay: Plasma concentration in rats was determined by subcutaneous administration, 20 mg/kg at 1 h; assay type: functional, organism-based; set-up: dose 20 mg/kg
# Outline: (§6)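 Peripheral plasma antibiotic levels in rats given 20 mg/kg orally or subcutaneously. Plasma was sampled at timed points after dosing. Levels were measured by microbiological agar assay with Micrococcus luteus seeded in Antibiotic Media 1, reading zone sizes, and were calculated from a standard curve for the appropriate compound. Each value is the average of three rats per time point, in μg/mL.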
# Rattus norvegicus [20] = assay: Plasma concentration in rats was determined by subcutaneous administration, 20 mg/kg at 2 h; assay type: functional, organism-based; set-up: dose 20 mg/kg; outline: as §6
# Rattus norvegicus [21] = assay: Plasma concentration in rats was determined by subcutaneous administration, 20 mg/kg at 20 min; assay type: functional, organism-based; set-up: dose 20 mg/kg; outline: as §6
# Rattus norvegicus [22] = assay: Plasma concentration in rats was determined by subcutaneous administration, 20 mg/kg at 4 h; assay type: functional, organism-based; set-up: dose 20 mg/kg; outline: as §6
# Rattus norvegicus [23] = assay: Plasma concentration in rats was determined by subcutaneous administration, 20 mg/kg at 40 min; assay type: functional, organism-based; set-up: dose 20 mg/kg; outline: as §6
# Enterococcus faecalis [24] = assay: MIC value was measured against streptococcus faecalis.; assay type: functional
# Mus musculus [25] = assay: ED50 value was measured by po administration against staphylococcus aureus infection in mice (in vivo, in experiment 2); assay type: functional; outline: as §1
# Rattus norvegicus [26] = organism: Rattus norvegicus
# Rattus norvegicus [27] = organism: Rattus norvegicus; remark: listed apart in the source
# Rattus norvegicus [28] = organism: Rattus norvegicus; remark: listed apart in the source
# Mus musculus [29] = assay: as §2; assay type: functional; remark: listed apart in the source
# Mus musculus [30] = assay: Plasma concentration of compound in mice by oral administration, 20 mg/kg at 4 hr; assay type: functional, organism-based; set-up: dose 20 mg/kg
# Outline: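 Peripheral plasma antibiotic levels in mice after a 20 mg/kg oral dose, sampled at timed points after administration. Levels were measured by microbiological agar assay with Micrococcus luteus seeded in Antibiotic Media 1, reading zone sizes, and were calculated from a standard curve for the appropriate compound. Each value is the average of five mice per time point, in μg/mL.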
# Rattus norvegicus [31] = organism: Rattus norvegicus; assay: Fluid concentration in urine was determined in rats at 0.5 hr; assay type: functional; outline: as §5
# Rattus norvegicus [32] = organism: Rattus norvegicus; assay: Fluid concentration in urine was determined in rats at 6 hr; assay type: functional; outline: as §5
# Rattus norvegicus [33] = organism: Rattus norvegicus; assay: Fluid concentration in kidney tissue was determined in rats at 0.5 hr; assay type: functional; outline: as §4
# Rattus norvegicus [34] = organism: Rattus norvegicus; assay: Fluid concentration in kidney tissue was determined in rats at 2 hr; assay type: functional; outline: as §4
# Rattus norvegicus [35] = organism: Rattus norvegicus; assay: Fluid concentration in kidney tissue was determined in rats at 4 hr; assay type: functional; outline: as §4
# Rattus norvegicus [36] = organism: Rattus norvegicus; assay: Fluid concentration in kidney tissue was determined in rats at 6 hr; assay type: functional; outline: as §4
# Rattus norvegicus [37] = organism: Rattus norvegicus; assay: Fluid concentration in liver tissue was determined in rats at 2 hr; assay type: functional; outline: as §5
# Rattus norvegicus [38] = organism: Rattus norvegicus; assay: Fluid concentration in liver tissue was determined in rats at 4 hr; assay type: functional; outline: as §5
# Rattus norvegicus [39] = organism: Rattus norvegicus; assay: Fluid concentration in serum was determined in rats at 0.5 hr; assay type: functional; outline: as §5
# Rattus norvegicus [40] = organism: Rattus norvegicus; assay: Fluid concentration in serum was determined in rats at 1 hr; assay type: functional; outline: as §5
# Rattus norvegicus [41] = assay: Plasma concentration in rats was determined by subcutaneous administration, 20 mg/kg at 2 hr; assay type: functional, organism-based; set-up: dose 20 mg/kg; outline: as §6
# Rattus norvegicus [42] = assay: Plasma concentration in rats was determined by oral administration, 20 mg/kg at 1 hr; assay type: functional, organism-based; set-up: dose 20 mg/kg; outline: as §6
# Rattus norvegicus [43] = assay: Plasma concentration in rats was determined by oral administration, 20 mg/kg at 4 hr; assay type: functional, organism-based; set-up: dose 20 mg/kg; outline: as §6
# Enterococcus faecalis [44] = assay: MIC value was measured against streptococcus faecalis X66; assay type: functional
# Outline: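 Susceptibility determined by standard agar-dilution method against a panel of bacterial strains.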
# Rattus norvegicus [45] = organism: Rattus norvegicus; assay: Fluid concentration in kidney tissue was determined in rats at 1 hr; assay type: functional; outline: as §4
# Rattus norvegicus [46] = organism: Rattus norvegicus; assay: Fluid concentration in liver tissue was determined in rats at 6 hr; assay type: functional; outline: as §5
# Mus musculus [47] = organism: Mus musculus
# Mus musculus [48] = organism: Mus musculus; remark: listed apart in the source
# Mus musculus [49] = organism: Mus musculus; remark: listed apart in the source
# Mus musculus [50] = organism: Mus musculus; remark: listed apart in the source
# Rattus norvegicus [51] = organism: Rattus norvegicus; remark: listed apart in the source
# Rattus norvegicus [52] = organism: Rattus norvegicus; remark: listed apart in the source
# Rattus norvegicus [53] = organism: Rattus norvegicus; remark: listed apart in the source
# Rattus norvegicus [54] = organism: Rattus norvegicus; remark: listed apart in the source
compound,measurement,setting,value
CCCN[C@@H]1[C@H](C)[C@@H](O)[C@](C)(O)[C@@H](CC)OC(=O)[C@H](C)[C@@H](OC2CC(C)(OC)C(O)C(C)O2)[C@H](C)[C@@H](OC2OC(C)CC(N(C)C)C2O)[C@](C)(O)C[C@H]1C (some centres undefined),ED50,Mus musculus [1],1.4 mg/kg
same,ED50,Mus musculus [2],1.7 mg/kg
same,ED50,Mus musculus [3],6 mg/kg
same,Plasma concentration,Mus musculus [4],0.01 µg/mL
same,Plasma concentration,Mus musculus [5],0 µg/mL
same,Activity,Rattus norvegicus [6],4.28 µg/mL
same,Activity,Rattus norvegicus [7],3.21 µg/mL
same,Activity,Rattus norvegicus [8],2.99 µg/mL
same,Activity,Rattus norvegicus [9],3.06 µg/mL
same,Activity,Rattus norvegicus [10],1.19 µg/mL
same,Activity,Rattus norvegicus [11],0.15 µg/mL
same,Activity,Rattus norvegicus [12],0.23 µg/mL
same,Activity,Rattus norvegicus [13],0.12 µg/mL
same,Activity,Rattus norvegicus [14],0.05 µg/mL
same,Activity,Rattus norvegicus [15],3.92 µg/mL
same,Activity,Rattus norvegicus [16],3.78 µg/mL
same,Activity,Rattus norvegicus [17],4.8 µg/mL
same,Activity,Rattus norvegicus [18],18.63 µg/mL
same,Plasma concentration,Rattus norvegicus [19],0.14 µg/mL
same,Plasma concentration,Rattus norvegicus [20],0.18 µg/mL
same,Plasma concentration,Rattus norvegicus [21],0.07 µg/mL
same,Plasma concentration,Rattus norvegicus [22],0.23 µg/mL
same,Plasma concentration,Rattus norvegicus [23],0.14 µg/mL
same,MIC,Enterococcus faecalis [24],0.12 µg/mL
same,ED50,Mus musculus [25],25 mg/kg
same,Plasma concentration,Rattus norvegicus [26],0.01 µg/mL
same,Plasma concentration,Rattus norvegicus [27],0.08 µg/mL
same,Plasma concentration,Rattus norvegicus [28],0.06 µg/mL
CC[C@H]1OC(=O)[C@H](C)[C@@H](O[C@H]2C[C@@](C)(OC)[C@@H](O)[C@H](C)O2)[C@H](C)[C@@H](O[C@@H]2O[C@H](C)C[C@H](N(C)C)[C@H]2O)[C@](C)(O)C[C@@H](C)C(=O)[C@H](C)[C@@H](O)[C@]1(C)O [ERYTHROMYCIN],ED50,Mus musculus [29],2.8 mg/kg
same,Plasma concentration,Mus musculus [30],0 µg/mL
same,Activity,Rattus norvegicus [31],7.5 µg/mL
same,Activity,Rattus norvegicus [32],0.35 µg/mL
same,Activity,Rattus norvegicus [33],0.17 µg/mL
same,Activity,Rattus norvegicus [34],0 µg/mL
same,Activity,Rattus norvegicus [35],0 µg/mL
same,Activity,Rattus norvegicus [36],0 µg/mL
same,Activity,Rattus norvegicus [37],0.04 µg/mL
same,Activity,Rattus norvegicus [38],0 µg/mL
same,Activity,Rattus norvegicus [39],0.01 µg/mL
same,Activity,Rattus norvegicus [40],0.4 µg/mL
same,Plasma concentration,Rattus norvegicus [41],1.06 µg/mL
same,Plasma concentration,Rattus norvegicus [42],0.04 µg/mL
same,Plasma concentration,Rattus norvegicus [43],0.02 µg/mL
same,MIC,Enterococcus faecalis [44],0.06 µg/mL
same,Activity,Rattus norvegicus [45],0.15 µg/mL
same,Activity,Rattus norvegicus [46],0 µg/mL
same,Plasma concentration,Mus musculus [47],0 µg/mL
same,Plasma concentration,Mus musculus [48],0.01 µg/mL
same,Plasma concentration,Mus musculus [49],0 µg/mL
same,Plasma concentration,Mus musculus [50],0.01 µg/mL
same,Plasma concentration,Rattus norvegicus [51],1.31 µg/mL
same,Plasma concentration,Rattus norvegicus [52],1.21 µg/mL
same,Plasma concentration,Rattus norvegicus [53],1.16 µg/mL
same,Plasma concentration,Rattus norvegicus [54],0 µg/mL
